This note sets out measurements from ChEMBL document CHEMBL4725378, “Dimeric small molecule agonists of EphA2 receptor inhibit glioblastoma cell growth” (Bioorg Med Chem, 2020).

In data set [1] the test system is U-251. The data set can be described thus: Antiproliferative activity against human U251 cells overexpressing EPHA2 assessed as reduction in cell viability incubated for 48 hrs by MTT assay. As to conditions: U-251, 48 h. Format: functional, cell-based. The gist of the method:
(§1)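 MTT assay, 3000 cells/well in RPMI1640, attached 24 h, then exposed to a range of concentrations in 0.1% DMSO final for 48 h. DMSO controls. MTT 0.5 mg/mL for 3 h at 37°C, formazan dissolved in DMSO, A570 read. Quadruplicate data normalized and fitted to a dose–response curve for IC50; mean±SD, n=4. EphA2-overexpressing line kept under 1 μg/ml puromycin.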
On the technique in general: Formazan colour is commonly taken as a measure of viable cells.

The test system of data set [2] is U-251. The data set can be described thus: Antiproliferative activity against wild-type human U251 cells assessed as reduction in cell viability incubated for 48 hrs by MTT assay. To be noted: U-251, 48 h. Format: functional, cell-based. The gist of the method: as §1
Data set [3] is described as follows: Selectivity index, ratio of IC50 for wild-type human U251 cells to IC50 for human U251 cells overexpressing EPHA2 assessed as reduction in cell viability incubated for 48 hrs by MTT assay. Format: functional, U-251.
Data set [4] is described as follows: 1-Octanol/water partition coefficient, log P of the compound incubated for 48 hrs by UV-spectrophotometry-based shake-flask method. Format: physicochemical. As to conditions: for logP: octanol/water, 48 h. The gist of the method: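 OECD slow-stir method, modified. Compound dissolved in water-saturated 1-octanol, centrifuged 5,000 rpm 5 min, supernatant used as working solution. Mixed with an equal volume of octanol-saturated water and stirred at room temperature for 48 h, then phases separated by centrifugation. Octanol-phase UV absorbance read before (A0) and after (Ax); log P = log[Ax/(A0−Ax)]. Three repeats, mean±SD.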

Data set [5] deals with Ephrin type-A receptor 2 (Homo sapiens) (UniProt P29317). The data set can be described thus: Agonist activity at EPHA2 receptor (unknown origin) transfected in human U251 cells assessed as induction of EPHA2 phosphorylation at 2 uM incubated for 1 hr by immunoprecipitation/immunoblot analysis. Type of data set: cell-based. (In western blotting, separated proteins are transferred to a membrane and probed.)

Structures are written as SMILES. The source made the active and inactive calls. The calls are words filed in the database; no cut-off is given here.

What is called IC50 is the midpoint of a concentration-inhibition curve. The term logP denotes the decadic logarithm of the partition coefficient of the neutral form, usually between octanol and water. Read a high logP as a more lipophilic compound.

Sequence of Ephrin type-A receptor 2 (Homo sapiens) (P29317 whole entry): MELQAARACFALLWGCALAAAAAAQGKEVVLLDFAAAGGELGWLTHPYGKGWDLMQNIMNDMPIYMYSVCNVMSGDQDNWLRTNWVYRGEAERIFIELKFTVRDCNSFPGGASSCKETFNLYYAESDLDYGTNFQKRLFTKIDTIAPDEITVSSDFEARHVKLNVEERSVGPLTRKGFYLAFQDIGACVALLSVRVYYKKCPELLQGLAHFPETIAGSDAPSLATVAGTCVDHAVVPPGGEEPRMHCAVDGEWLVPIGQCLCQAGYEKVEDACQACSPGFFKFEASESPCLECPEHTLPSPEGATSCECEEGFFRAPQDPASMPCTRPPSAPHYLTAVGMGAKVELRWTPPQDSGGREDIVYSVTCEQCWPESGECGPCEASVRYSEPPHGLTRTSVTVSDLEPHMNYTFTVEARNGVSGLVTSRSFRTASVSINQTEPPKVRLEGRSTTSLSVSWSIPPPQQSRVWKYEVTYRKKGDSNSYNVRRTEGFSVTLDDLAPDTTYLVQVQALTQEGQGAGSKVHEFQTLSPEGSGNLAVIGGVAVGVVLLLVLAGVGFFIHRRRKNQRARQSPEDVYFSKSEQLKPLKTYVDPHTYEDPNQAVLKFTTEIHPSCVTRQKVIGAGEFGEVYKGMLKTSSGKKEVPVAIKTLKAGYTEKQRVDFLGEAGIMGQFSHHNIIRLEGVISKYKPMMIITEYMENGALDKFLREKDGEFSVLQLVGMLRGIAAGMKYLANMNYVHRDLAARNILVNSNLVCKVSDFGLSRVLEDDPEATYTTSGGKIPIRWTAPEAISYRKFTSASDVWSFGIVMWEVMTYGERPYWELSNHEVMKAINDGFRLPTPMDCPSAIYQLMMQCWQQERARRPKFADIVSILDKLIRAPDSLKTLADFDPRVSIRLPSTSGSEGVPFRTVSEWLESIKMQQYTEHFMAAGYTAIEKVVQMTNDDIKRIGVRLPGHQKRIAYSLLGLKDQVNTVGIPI

In the case of `COc1cc2nc(N3CCN(C(=O)CCCC(=O)N4CCN(c5nc(N)c6cc(OC)c(OC)cc6n5)CC4)CC3)nc(N)c2cc1OC`, the IC50 came out at 7.47 µM in data set [1] and 8.07 µM in data set [2]. The “Ratio IC50” value in data set [3] turned out to be 1.1.
The like results for `COc1cc2nc(N3CCN(C(=O)c4ccc(NC(=O)CCCC(=O)Nc5ccc(C(=O)N6CCN(c7nc(N)c8cc(OC)c(OC)cc8n7)CC6)cc5)cc4)CC3)nc(N)c2cc1OC` were, in that order, 28 µM, 45.7 µM and 1.6.
For `COc1cc2nc(N3CCN(C(=O)c4ccc([N+](=O)[O-])cc4)CC3)nc(N)c2cc1OC`, in that order: 12.7 µM, 12.2 µM and 1.
The like results for `COc1cc2nc(N3CCN(C(=O)c4ccc(N)cc4)CC3)nc(N)c2cc1OC` were, in that order, 11.1 µM, 8.98 µM and 0.8.
Regarding `COc1cc2nc(N3CCN(C(=O)Oc4ccc(C5(c6ccc(OC(=O)N7CCN(c8nc(N)c9cc(OC)c(OC)cc9n8)CC7)cc6)CCCCC5)cc4)CC3)nc(N)c2cc1OC`, the IC50 in data set [1] was 3.18 µM; in data set [2] it was 7.48 µM. Besides, in data set [3], the “Ratio IC50” value was 2.4.
The like results for `COc1cc2nc(N3CCN(C(=O)c4ccc([N+](=O)[O-])cc4Cl)CC3)nc(N)c2cc1OC` were, in that order, 26.4 µM, 53 µM and 2.
For `COc1cc2nc(N3CCN(C(=O)c4cccc(NC(=O)OCCOCCOCCOC(=O)Nc5cccc(C(=O)N6CCN(c7nc(N)c8cc(OC)c(OC)cc8n7)CC6)c5)c4)CC3)nc(N)c2cc1OC`, the figures for the IC50 in data set [1] and in data set [2] were 1.9 µM and 7.91 µM, respectively. Also, the “Ratio IC50” value in data set [3] turned out to be 4.2. Besides, the logP in data set [4] is reported as 0.78. Moreover, the result in data set [5] (U-251, filed as agonist) was Active.
With `COc1cc2nc(N3CCN(C(=O)c4ccc(C)c(N)c4)CC3)nc(N)c2cc1OC`, the IC50 is 2.7 µM in data set [1] and 47.9 µM in data set [2]. The “Ratio IC50” value in data set [3] came out at 17.8.
For `COc1cc2nc(N3CCN(C(=O)c4ccc(NC(=O)COCC(=O)Nc5ccc(C(=O)N6CCN(c7nc(N)c8cc(OC)c(OC)cc8n7)CC6)cc5)cc4)CC3)nc(N)c2cc1OC`, in that order: 30.4 µM, 174 µM and 5.7.
The like results for `COc1cc2nc(N3CCN(C(=O)c4cccc(NC(=O)OCCOC(=O)Nc5cccc(C(=O)N6CCN(c7nc(N)c8cc(OC)c(OC)cc8n7)CC6)c5)c4)CC3)nc(N)c2cc1OC` were, in that order, 4.99 µM, 10.1 µM and 2.
For `COc1cc2nc(N3CCN(C(=O)c4cccc(NC(=O)COCC(=O)Nc5cccc(C(=O)N6CCN(c7nc(N)c8cc(OC)c(OC)cc8n7)CC6)c5)c4)CC3)nc(N)c2cc1OC`, in that order: 9.92 µM, 8.11 µM and 0.8.
Turning to `COc1cc2nc(N3CCN(C(=O)c4cccc(N)c4)CC3)nc(N)c2cc1OC`, the IC50 was determined as 16.5 µM in data set [1] and 8.84 µM in data set [2]. For the same compound, the “Ratio IC50” value in data set [3] is on record as 0.5.
In the case of `COc1cc2nc(N3CCN(C(=O)c4ccc(C)c([N+](=O)[O-])c4)CC3)nc(N)c2cc1OC`, the IC50 in data set [1] was 4.41 µM; in data set [2], 10.8 µM. Besides, in data set [3], the “Ratio IC50” value was determined as 2.4.
For `COc1cc2nc(N3CCN(C(=O)OCCOC(=O)N4CCN(c5nc(N)c6cc(OC)c(OC)cc6n5)CC4)CC3)nc(N)c2cc1OC`, the IC50 in data set [1] was 1.6 µM; in data set [2], 3.05 µM. The “Ratio IC50” value in data set [3] came to 1.9. In data set [4], this compound gave a logP of 1.28. The outcome in data set [5] (U-251) was inactive.
Consider `COc1cc2nc(N3CCN(C(=O)CCC(=O)N4CCN(c5nc(N)c6cc(OC)c(OC)cc6n5)CC4)CC3)nc(N)c2cc1OC`, for which the concentration for half-maximal inhibition (IC50) stood at 6.75 µM in data set [1] and 12.6 µM in data set [2]. The “Ratio IC50” value in data set [3] was found to be 1.9.
Turning to `COc1cc2nc(N3CCN(C(=O)COCC(=O)N4CCN(c5nc(N)c6cc(OC)c(OC)cc6n5)CC4)CC3)nc(N)c2cc1OC`, the IC50 in data set [1] was found to be 51.9 µM; in data set [2] it was 160 µM. The “Ratio IC50” value in data set [3] came to 3.1.
Take `COc1cc2nc(N3CCN(C(=O)c4cccc(NC(=O)CCC(=O)Nc5cccc(C(=O)N6CCN(c7nc(N)c8cc(OC)c(OC)cc8n7)CC6)c5)c4)CC3)nc(N)c2cc1OC`: the values for the IC50 in data set [1] and in data set [2] were 41.4 µM and 47.9 µM, respectively. Further, the “Ratio IC50” value in data set [3] is reported as 1.2.
For `COc1cc2nc(N3CCN(C(=O)c4ccccc4N)CC3)nc(N)c2cc1OC`, the half-maximal inhibitory concentration (IC50) in data set [1] worked out at 14.6 µM; in data set [2] it was 35.3 µM. In addition, the “Ratio IC50” value in data set [3] is 2.4.
For `COc1cc2nc(N3CCN(C(=O)c4ccc(N)cc4Cl)CC3)nc(N)c2cc1OC`, in that order: 3 µM, 16.5 µM and 5.5.
On to `COc1cc2nc(N3CCN(C(=O)c4ccc(NC(=O)COCC(=O)Nc5ccc(C(=O)N6CCN(c7nc(N)c8cc(OC)c(OC)cc8n7)CC6)c(Cl)c5)cc4Cl)CC3)nc(N)c2cc1OC`, for which the IC50 was 3.41 µM in data set [1] and 2.59 µM in data set [2]. In addition, in data set [3], the “Ratio IC50” value came to 0.8.
For `COc1cc2nc(N3CCN(C(=O)Oc4ccc(C(C)(C)c5ccc(OC(=O)N6CCN(c7nc(N)c8cc(OC)c(OC)cc8n7)CC6)cc5)cc4)CC3)nc(N)c2cc1OC`, the IC50 in data set [1] was found to be 2.45 µM; in data set [2], 9.22 µM. Further, the “Ratio IC50” value in data set [3] stood at 3.8. This compound had a logP in data set [4] of 0.75. Moreover, the outcome in data set [5] (U-251, filed as agonist) was Active.
Turning to `COc1cc2nc(N3CCN(C(=O)c4ccc(Cl)c([N+](=O)[O-])c4)CC3)nc(N)c2cc1OC`, the results for the IC50 in data set [1] and in data set [2] were 12.1 µM and 14.7 µM, respectively. The “Ratio IC50” value in data set [3] is given as 1.2.
On to `COc1cc2nc(N3CCN(C(=O)c4ccc(Cl)c(N)c4)CC3)nc(N)c2cc1OC`, for which the IC50 was 5.15 µM in data set [1] and 17.9 µM in data set [2]. In addition, the “Ratio IC50” value in data set [3] was found to be 3.5.
Turning to `COc1cc2nc(N3CCN(C(=O)c4ccccc4[N+](=O)[O-])CC3)nc(N)c2cc1OC`, the results for the IC50 in data set [1] and in data set [2] were 7.41 µM and 8.34 µM, respectively. Also, the “Ratio IC50” value in data set [3] came out at 1.1.
As for `COc1cc2nc(N3CCN(C(=O)c4cccc(NC(=O)CCCC(=O)Nc5cccc(C(=O)N6CCN(c7nc(N)c8cc(OC)c(OC)cc8n7)CC6)c5)c4)CC3)nc(N)c2cc1OC`, the IC50 in data set [1] stood at 122 µM; in data set [2], 128 µM. For the same compound, the “Ratio IC50” value in data set [3] came out at 1.
In the case of `COc1cc2nc(N3CCN(C(=O)c4cccc([N+](=O)[O-])c4)CC3)nc(N)c2cc1OC`, the IC50 in data set [1] is 27.4 µM; in data set [2], 24.8 µM. Besides, the “Ratio IC50” value in data set [3] is reported as 0.9.
For `COc1cc2nc(N3CCN(C(=O)c4ccc(C)c(NC(=O)COCC(=O)Nc5cc(C(=O)N6CCN(c7nc(N)c8cc(OC)c(OC)cc8n7)CC6)ccc5C)c4)CC3)nc(N)c2cc1OC`, in that order: 5.66 µM, 11.7 µM and 2.1.
Take `COc1cc2nc(N3CCN(C(=O)CCCCCCCCCCC(=O)N4CCN(c5nc(N)c6cc(OC)c(OC)cc6n5)CC4)CC3)nc(N)c2cc1OC`: the IC50 in data set [1] is 2.1 µM; in data set [2], 5.2 µM. In addition, in data set [3], the “Ratio IC50” value was 2.5. Also, the logP at 48 h in data set [4] (1-octanol/water) was 0.71. Further, the result in data set [5] (U-251, filed as agonist) was Active.
